Experimental findings from ChEMBL document CHEMBL1123934, “Indazoles as indole bioisosteres: synthesis and evaluation of the tropanyl ester and amide of indazole-3-carboxylate as antagonists at the serotonin 5HT3 receptor” (J Med Chem, 1987) are described below.

Holding throughout (assay type): functional
Experiment [1] has as its target T1, Serotonin 3 (5-HT3) receptor (Rattus norvegicus) (UniProt P35563+Q9JJ16). In words: The compound was evaluated for the inhibition of the von Bezold-Jarisch reflex in rat administered intravenously. The method, boiled down:
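Urethane-anesthetized rats; serotonin bolus 0.03 mg/kg iv (femoral vein) gives control reflex bradycardia. After heart rate returns to baseline (within 5 min), test compound iv as free base in dilute acid (≤1% HCl). Serotonin challenge repeated after 15 min. Percent inhibition of bradycardia at three doses, n ≥ 3 each. ED50 from mean values.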

In experiment [2] the target is T1, Serotonin 3 (5-HT3) receptor (Rattus norvegicus). Nature of the experiment: The compound was evaluated for the inhibition of the von Bezold-Jarisch reflex in rat administered orally. A digest of the protocol: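 Overnight-fasted rats gavaged with compound (free base in ≤1% HCl, 5 mL/kg). Urethane anesthesia 45 min later. Serotonin bolus 0.03 mg/kg iv 15 min after anesthesia. Saline-dosed rats as controls. Percent inhibition of reflex bradycardia at three doses, n ≥ 3 each. ED50 from mean values.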

Experiment [3] has the same target. Nature of the experiment: Selectivity ratio of peroral vs intravenous delivery.

A value given as a limit tells only on which side of the number the result lay.

In general, ED50 refers to the midpoint of the dose-response relation. Regarding `CN1C2CCC1CC(OC(=O)c1[nH]nc3ccccc13)C2` (stereo unspecified), the 50% effective dose (ED50) was determined as 0.003 mg/kg in experiment [1] and 0.2 mg/kg in experiment [2]. For the same compound, the Ratio in experiment [3] worked out at 66.
For `CN1[C@@H]2CC[C@H]1C[C@@H](OC(=O)c1c[nH]c3ccccc13)C2` the same measures were 0.004 mg/kg, 0.2 mg/kg and 50.
Regarding `CN1C2CCCC1CC(NC(=O)c1nn(C)c3ccccc13)C2` (stereo unspecified), the Ratio in experiment [3] came out at 15.
As for `CN1C2CCC1CC(NC(=O)c1n[nH]c3ccccc13)C2` (stereo unspecified), the results for the ED50 in experiment [1] and in experiment [2] were 0.002 mg/kg and 0.02 mg/kg, respectively. Moreover, the Ratio in experiment [3] turned out to be 10.
In experiment [1], `CN1C2CCC1CC(NC(=O)c1c3ccccc3nn1C)C2` (stereo unspecified) displayed a 50% effective dose (ED50) greater than 0.01 mg/kg.
